Published values of several laboratories.
Protocols differ between the studies behind these lines.
Target: NUAK family SNF1-like kinase 1 (NUAK1, Homo sapiens, UniProt O60285)
Residues used in one study (O60285 1-661): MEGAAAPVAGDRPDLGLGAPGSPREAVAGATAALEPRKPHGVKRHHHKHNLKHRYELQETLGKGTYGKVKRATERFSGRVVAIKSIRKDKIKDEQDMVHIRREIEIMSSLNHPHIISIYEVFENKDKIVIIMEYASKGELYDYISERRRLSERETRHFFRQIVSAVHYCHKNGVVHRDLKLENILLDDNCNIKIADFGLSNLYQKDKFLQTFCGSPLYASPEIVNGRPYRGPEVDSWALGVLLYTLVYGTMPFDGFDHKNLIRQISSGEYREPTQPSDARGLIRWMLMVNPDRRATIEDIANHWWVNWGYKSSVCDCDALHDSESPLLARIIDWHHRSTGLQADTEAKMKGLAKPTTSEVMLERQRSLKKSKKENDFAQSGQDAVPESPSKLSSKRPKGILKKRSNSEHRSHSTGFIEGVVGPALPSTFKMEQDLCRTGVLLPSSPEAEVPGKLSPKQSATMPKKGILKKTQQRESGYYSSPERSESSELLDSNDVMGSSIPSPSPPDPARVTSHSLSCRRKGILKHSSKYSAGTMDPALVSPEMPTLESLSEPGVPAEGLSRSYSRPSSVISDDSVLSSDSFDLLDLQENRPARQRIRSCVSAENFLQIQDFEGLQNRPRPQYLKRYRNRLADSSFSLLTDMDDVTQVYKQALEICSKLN

Structure (SMILES)	test	setting	endpoint	result
N#Cc1ccc(Nc2ccc3[nH]c(=O)[nH]c3c2)c(Cl)c1	cell-free assay, competition with immobilised ligand	1 µM	remaining binding	100%
NS(=O)(=O)c1ccc(CNc2nc(Nc3cccc(CN4CCOCC4)c3)ncc2Br)cc1	enzyme activity, inhibitor, radiometric	1 µM	remaining activity	23%
CO[C@H]1CC[C@H](CNc2ccc(S(=O)(=O)NC(=O)c3ccc(N4CCN(CC5=C(c6ccc(Cl)cc6)CC(C)(C)CC5)CC4)cc3Oc3cnc4[nH]ccc4c3)cc2[N+](=O)[O-])CC1	cell-free assay, competition with immobilised ligand	1 µM	remaining binding	100%
CN(C)C1CCN(CC#Cc2nn(C3CCCC3)c3nc(NCc4ccccc4)ncc23)C1 (stereo not drawn)	enzyme activity, inhibitor, FRET	10 µM	inhibition	48%
NS(=O)(=O)c1cc(NC(=O)C2(c3ccccc3Cl)CC2)ccc1Oc1cccc(Cl)c1	cell-free assay, competition with immobilised ligand	1 µM	remaining binding	95%
CNC(=O)c1cc(Oc2ccc(NC(=O)Nc3ccc(Cl)c(C(F)(F)F)c3)cc2)ccn1	enzyme activity, inhibitor	10 µM	inhibition	2%
O=C(NCCCNc1nc(Nc2cccc(NC(=O)N3CCCC3)c2)ncc1Br)C1CCC1	enzyme activity, inhibitor, radiometric	1 µM	remaining activity	0%
CC/C(=N\NC(=O)NCc1cccc(O)c1)c1ccc(O)c(C)c1O	enzyme activity, inhibitor	0.1 µM	inhibition	-2.5%
COc1ccc2c(c1)O[C@@H](c1ccc(OC)c(OC)c1)C[C@H]2NC(=O)C1(c2ccc3c(c2)OC(F)(F)O3)CC1	cell-free assay, competition with immobilised ligand	1 µM	remaining binding	86%
O=C(NCCCNc1nc(Nc2cccc(NC(=O)N3CCCC3)c2)ncc1I)c1cccs1	enzyme activity, inhibitor, radiometric	1 µM	remaining activity	2%
O=C1Nc2ccc(Cl)cc2C1=Cc1cc(Cl)c(O)c(Cl)c1	cell-free assay	0.5 µM	remaining signal	72.5%
CO[C@@H](C)c1c(Nc2ccc([C@H](N(C)C(=O)C3CCS(=O)(=O)CC3)C(F)(F)F)cc2)cnc2cc(Cl)nn12	cell-free assay, competition with immobilised ligand	1 µM	remaining binding	98%
CCCS(=O)(=O)Nc1ccc(F)c(C(=O)c2c[nH]c3ncc(-c4ccc(Cl)cc4)cc23)c1F	enzyme activity, inhibitor	1 µM	inhibition	< 20%
NS(=O)(=O)c1ccc(CNc2ccnc(Nc3cccc(CN4CCOCC4)c3)n2)cc1	enzyme activity, inhibitor, radiometric	1 µM	remaining activity	79%
Nc1ncnc2occ(-c3ccc(NC(=O)Nc4cc(C(F)(F)F)ccc4F)cc3)c12	cell-free assay, inhibitor	20 µM	remaining signal	70%
Cc1nn(CC(F)(F)F)cc1Nc1ncc(Br)c(NCCCNC(=O)C2CCC2)n1	enzyme activity, inhibitor, radiometric	1 µM	remaining activity	22%
O=C(Nc1ccc(Oc2ccc(F)cc2)cc1)N1CCc2ncccc2[C@H]1c1ccc(F)cc1	cell-free assay, competition with immobilised ligand	1 µM	remaining binding	92%
CN1CCc2cc(Nc3ncc(C4CC4)c(NCCCNC(=O)C4CCC4)n3)ccc2C1	enzyme activity, inhibitor, radiometric	1 µM	remaining activity	6%
Cc1cc(NC(=O)c2cccc3cc(-c4cccc5[nH]nc(N)c45)ccc23)ccc1F	enzyme activity, inhibitor	0.1 µM	activity vs control	100%
N#CCCc1ccc2c(c1)-c1[nH]c3ccc([N+](=O)[O-])cc3c1CC(=O)N2	cell-free assay	0.5 µM	remaining signal	14.1%
Brc1cnc(Nc2cccc(CN3CCOCC3)c2)nc1NCCc1c[nH]cn1	enzyme activity, inhibitor, radiometric	1 µM	remaining activity	1%
CCc1ccccc1C(=O)Nc1n[nH]c2c(C)c(F)c(C3C(C#N)=C(C)N(C)C(C)=C3C#N)cc12	cell-free assay, competition with immobilised ligand	1 µM	remaining binding	33%
O=C1NC(=O)c2cc(Nc3ccc(F)cc3)c(Nc3ccc(F)cc3)cc21	cell-free assay	0.5 µM	remaining signal	94%
Cc1ccc(Nc2nccc(N(C)c3ccc4c(C)n(C)nc4c3)n2)cc1S(N)(=O)=O	enzyme activity, inhibitor	0.3 µM	inhibition	14%
CN(c1nccc(-c2cnn3ncccc23)n1)C1CC1	cell-free assay	1 µM	remaining signal	93%
O=C(NCCCNc1nc(Nc2cccc(CN3CCOCC3)c2)ncc1C1CC1)C1CCC1	enzyme activity, inhibitor, radiometric	1 µM	remaining activity	31%
CNCc1ccccc1-c1csc([C@@H](C)Nc2nc(C)nc3cc(OC)c(OC)cc23)c1	cell-free assay, competition with immobilised ligand	1 µM	remaining binding	97%
